Reference: ChEMBL document CHEMBL1155196, “N-hydroxybenzimidazole inhibitors of the transcription factor LcrF in Yersinia: novel antivirulence agents” (J Med Chem, 2009)
Activity calls are given as the source filed them. No cut-off for these calls is given here.

Experiments:
Nucleic Acid = experiment: Binding affinity to supercoiled Escherichia coli pET-15b DNA after 30 mins by agarose gel electrophoresis assay; format: nucleic-acid assay
Summary of the method: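 Nonspecific DNA binding: compounds diluted to 1 mg/mL in DMSO with 0.4% ethanolamine, then added 1:10 (final 100 μg/mL) to 100 ng supercoiled pET-15b plasmid in 20 mM Hepes pH 7.6, 10 mM ammonium sulfate, 30 mM KCl, 1 mM EDTA, 0.2% polysorbate-20; 30 min room temperature; 0.8% agarose gel, ethidium bromide stain; migration shift scored; vehicle control.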

J774.A1 [1] = experiment: Cytotoxicity against mouse J774A1 cells assessed as LDH release at 50 ug/mL after 18 hrs by colorimetric assay; format: cell-based; details: j774.a1, 18 h
[2] = Inhibition of 6His-tagged Yersinia sp. LcrF binding to biotinylated double-stranded DNA by cell free-based chemiluminescence assay
Summary of the method: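 Biotinylated double-stranded DNA carrying LcrF sites (2 nM) captured on streptavidin plates and incubated with 6His-LcrF (20 nM) plus titrated inhibitor in Hepes/ammonium sulfate/KCl/EDTA buffer with 0.2% polysorbate 20 and 0.5% non-fat milk. After washing, anti-6His then HRP secondary antibody, chemiluminescence read-out. % inhibition against control wells, curve-fitted IC50; mostly mean of two independent experiments.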

J774.A1 [3] = experiment: Inhibition of Yersinia pseudotuberculosis YP3 pIB1 LcrF-mediated cytotoxicity against mouse J774A1 cells assessed as LDH release at 50 ug/mL after 18 hrs by colorimetric assay; format: cell-based; details: Yersinia pseudotuberculosis YPIII
Summary of the method: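 J774A.1 macrophages plated at 2 × 10^4 per well the day before. Y. pseudotuberculosis YPIIIpIB1 grown in 2-YT with 20 mM MgCl2 and 20 mM sodium oxalate, 90 min at 26 °C then 90 min at 37 °C. Infection at MOI 5–10 in DMEM, 2 h at 37 °C, 5% CO2. Gentamicin 50 μg/mL added, then ~18 h. Compound at 50 μg/mL in both culture and wells; vehicle DMSO/0.4% ethanolamine. LDH release measured colorimetrically, expressed as % of wild-type vehicle cytotoxicity.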

[4] = molecular target: T1, HTH-type transcriptional regulator ExsA (Pseudomonas aeruginosa (strain ATCC 15692 / PAO1 / 1C / PRS 101 / LMG12228), UniProt P26993); experiment: Inhibition of Pseudomonas aeruginosa ExsA binding to DNA
T1 sequence (P26993 whole entry): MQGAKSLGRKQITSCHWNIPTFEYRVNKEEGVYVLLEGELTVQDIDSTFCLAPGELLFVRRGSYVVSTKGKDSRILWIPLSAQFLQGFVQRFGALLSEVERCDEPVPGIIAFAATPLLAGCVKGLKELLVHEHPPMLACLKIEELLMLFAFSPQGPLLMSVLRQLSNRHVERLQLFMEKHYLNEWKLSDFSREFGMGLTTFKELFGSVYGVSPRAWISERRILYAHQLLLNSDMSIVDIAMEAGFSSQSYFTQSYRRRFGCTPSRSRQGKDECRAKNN
Summary of the method: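 ExsA-DNA binding run like the LcrF plate assay: immobilised biotinylated DNA, His-tagged regulator, titrated inhibitor, washing, anti-6His/HRP chemiluminescent detection, % inhibition against control wells, curve-fitted IC50.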

[5] = Inhibition of Salmonella sp. SlyA binding to DNA
Summary of the method: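 Same format as the LcrF ELISA-type assay. Biotinylated double-stranded DNA carrying the binding sequence was captured on streptavidin-coated wells with His-tagged SlyA and titrated inhibitor. Buffer was 20 mM Hepes, 10 mM ammonium sulfate, 30 mM KCl, 1 mM EDTA, 0.2% polysorbate 20 and 0.5% non-fat milk. After washing, bound complex was detected with anti-6His then HRP secondary and chemiluminescence. IC50 came from dose-response fits against control wells.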

[6] = system: Yersinia pseudotuberculosis; experiment: Antimicrobial activity against Yersinia pseudotuberculosis after 18 to 24 hrs by CLSI microdilution test; format: functional
Staphylococcus aureus = experiment: Antimicrobial activity against Staphylococcus aureus RN450 after 18 to 24 hrs by CLSI microdilution test; format: functional
Escherichia coli = experiment: Antimicrobial activity against Escherichia coli ATCC 25922 after 18 to 24 hrs by CLSI microdilution test; format: functional

Structure (SMILES) | Activity (J774.A1 [1]) | IC50 [2] | further results
CN1CCN(CCOc2cc3nc(-c4ccc(NC(=O)/C=C/c5ccc(F)cc5)cc4)n(O)c3cc2[N+](=O)[O-])CC1 | Non-toxic |  | IC50 (Nucleic Acid): 3.1 µM
CCOc1cc2nc(-c3ccc(NC(=O)/C=C/c4ccc(F)cc4)cc3)n(O)c2cc1[N+](=O)[O-] | Non-toxic | 17.1 µM | Activity (J774.A1 [3]): Active
O=C(/C=C/c1ccc(F)cc1)Nc1ccc(-c2nc3ccc(-n4cccn4)cc3n2O)cc1 | Non-toxic | 53.7 µM | 
O=C(/C=C/c1ccc(-c2c[nH]cn2)cc1)Nc1ccc(-c2nc3ccc([N+](=O)[O-])cc3n2O)cc1 | Non-toxic | > 44.8 µM | 
O=C(/C=C/c1ccc(F)cc1)Nc1ccc(-c2nc3ccc(Cl)cc3n2O)cc1 | Non-toxic | > 100 µM | 
O=C(/C=C/c1ccc(F)cc1)Nc1ccc(-c2nc3ccc(-n4ccnc4)cc3n2O)cc1 | Non-toxic | 37.3 µM | 
O=C(NCc1ccc(-c2nc3ccc([N+](=O)[O-])cc3n2O)cc1)c1ccc(F)cc1 | Non-toxic | > 58.4 µM | 
Cc1cc(-c2nc3ccc([N+](=O)[O-])cc3n2O)ccc1NC(=O)/C=C/c1ccc(F)cc1 | Non-toxic | 25.3 µM | 
O=C(/C=C/c1ccc(O)cc1)Nc1ccc(-c2nc3ccc([N+](=O)[O-])cc3n2O)cc1 | Non-toxic | > 57 µM | 
N#Cc1ccc(/C=C/C(=O)Nc2ccc(-c3nc4ccc([N+](=O)[O-])cc4n3O)cc2)cc1 | Non-toxic | 16.4 µM | Activity (J774.A1 [3]): Active
O=C(Nc1ccc(-c2nc3ccc([N+](=O)[O-])cc3n2O)cc1)c1ccc(F)cc1 | Non-toxic | 17.7 µM | 
O=C(/C=C/c1ccc(F)cc1)Nc1ccc(-c2nc3ccc([N+](=O)[O-])cc3n2O)cc1 | Non-toxic | 3.9 µM | Activity (J774.A1 [3]): Active; IC50 [4]: 3.5 µM; IC50 [5]: > 53.8 µM; MIC [6]: > 64 µg/mL; MIC (Staphylococcus aureus): > 64 µg/mL; MIC (Escherichia coli): > 64 µg/mL
O=C(/C=C/c1ccc(F)cc1F)Nc1ccc(-c2nc3ccc([N+](=O)[O-])cc3n2O)cc1 | Non-toxic | 5 µM | 
COc1cc(NC(=O)/C=C/c2ccc(F)cc2)ccc1-c1nc2ccc([N+](=O)[O-])cc2n1O | Non-toxic | 13.5 µM | 
O=C(/C=C/c1ccc(F)cc1)Nc1ccc(-c2nc3ccc([N+](=O)[O-])cc3n2O)c(F)c1 | Non-toxic | 6.5 µM | 
O=C(Cc1ccc(F)cc1)Nc1ccc(-c2nc3ccc([N+](=O)[O-])cc3n2O)cc1 | Non-toxic | > 58.4 µM | 
COc1ccc(/C=C/C(=O)Nc2ccc(-c3nc4ccc([N+](=O)[O-])cc4n3O)cc2)cc1 | Non-toxic | 8 µM | Activity (J774.A1 [3]): Active; IC50 [4]: 5.9 µM; IC50 [5]: > 55.2 µM; MIC [6]: > 64 µg/mL; MIC (Staphylococcus aureus): > 64 µg/mL; MIC (Escherichia coli): > 64 µg/mL
CS(=O)(=O)c1ccc2nc(-c3ccc(NC(=O)/C=C/c4ccc(F)cc4)cc3)n(O)c2c1 | Non-toxic | 87.4 µM | 
CN(C)c1cc2nc(-c3ccc(NC(=O)/C=C/c4ccc(F)cc4)cc3)n(O)c2cc1[N+](=O)[O-] | Non-toxic | 66 µM | 
O=C(/C=C/c1ccc(F)cc1)Nc1ccc(-c2nc3ccncc3n2O)cc1 | Non-toxic | > 54.8 µM | 
CN(C)CCN(C)c1cc2nc(-c3ccc(NC(=O)/C=C/c4ccc(F)cc4)cc3)n(O)c2cc1[N+](=O)[O-] | Non-toxic |  | IC50 (Nucleic Acid): 3.3 µM
O=C(/C=C/c1ccc(F)cc1)Nc1ccc(-c2nc3cc(F)c([N+](=O)[O-])cc3n2O)cc1 | Non-toxic | 26.6 µM | 

Structure (SMILES) | Activity (J774.A1 [1]) | IC50 [2] | further results
O=C(/C=C/c1ccc(-n2cnnc2)cc1)Nc1ccc(-c2nc3ccc([N+](=O)[O-])cc3n2O)cc1 | Non-toxic | 35.7 µM | 
COc1ccc(/C=C/C(=O)Nc2ccc(-c3nc4ccc([N+](=O)[O-])cc4n3O)cc2)c(OC)c1 | Non-toxic | 38.5 µM | 
O=C(/C=C/c1ccc(F)cc1)Nc1ccc(-c2nc3ccc([N+](=O)[O-])cc3n2O)cc1F | Non-toxic | 20.7 µM | 
O=C(/C=C/c1ccc(F)cc1)Nc1ccc(-c2nc3ccc(C(F)(F)F)cc3n2O)cc1 | Non-toxic | 59.7 µM | 
COc1ccccc1/C=C/C(=O)Nc1ccc(-c2nc3ccc([N+](=O)[O-])cc3n2O)cc1 | Non-toxic | 20.9 µM | 
O=C(/C=C/c1ccc(F)cc1)Nc1ccc(-c2nc3ccccc3n2O)cc1 | Non-toxic | > 100 µM | 
O=C(/C=C/c1ccc(C(F)(F)F)cc1)Nc1ccc(-c2nc3ccc([N+](=O)[O-])cc3n2O)cc1 | Non-toxic | 6.4 µM | 
O=C(/C=C/c1ccc(F)cc1)Nc1ccc(-c2nc3ccc([N+](=O)[O-])cc3n2O)nc1 | Non-toxic | 10.8 µM | Activity (J774.A1 [3]): inactive
O=C(/C=C/c1ccc(F)cc1)Nc1ccc(-c2nc3ccc([N+](=O)[O-])cc3n2O)cn1 | Non-toxic | 7.4 µM | 
O=C(/C=C/c1ccc(F)cc1)Nc1ccc(-c2nc3ccc(F)cc3n2O)cc1 | Non-toxic | > 100 µM | 
O=C(/C=C/c1ccc(F)c(F)c1)Nc1ccc(-c2nc3ccc([N+](=O)[O-])cc3n2O)cc1 | Non-toxic | 14.5 µM | Activity (J774.A1 [3]): Active
O=C(/C=C/c1ccc(F)cc1)NCc1ccc(-c2nc3ccc([N+](=O)[O-])cc3n2O)cc1 | Non-toxic | 14 µM | 
N#Cc1ccc2nc(-c3ccc(NC(=O)/C=C/c4ccc(F)cc4)cc3)n(O)c2c1 | Non-toxic | 8.3 µM | 
O=C(CCc1ccc(F)cc1)Nc1ccc(-c2nc3ccc([N+](=O)[O-])cc3n2O)cc1 | Non-toxic | > 53.5 µM | 
Cc1ccc(/C=C/C(=O)Nc2ccc(-c3nc4ccc([N+](=O)[O-])cc4n3O)cc2)cc1 | Non-toxic | 0.8 µM | Activity (J774.A1 [3]): inactive
Cc1cc2nc(-c3ccc(NC(=O)/C=C/c4ccc(F)cc4)cc3)n(O)c2cc1[N+](=O)[O-] | Non-toxic | 7.6 µM | Activity (J774.A1 [3]): Active; IC50 [4]: 6.7 µM; IC50 [5]: > 52 µM; MIC [6]: > 64 µg/mL; MIC (Staphylococcus aureus): > 64 µg/mL; MIC (Escherichia coli): > 64 µg/mL
O=C(/C=C/c1ccccc1)Nc1ccc(-c2nc3ccc([N+](=O)[O-])cc3n2O)cc1 | Non-toxic | 6.9 µM | 
O=C(/C=C/c1ccc(F)cc1)Nc1ccc(-c2nc3ccc(C(=O)O)cc3n2O)cc1 | Non-toxic | 38.5 µM | 
CC(C)c1ccc(/C=C/C(=O)Nc2ccc(-c3nc4ccc([N+](=O)[O-])cc4n3O)cc2)cc1 | Non-toxic | > 50.9 µM | 
CN(C)c1ccc(/C=C/C(=O)Nc2ccc(-c3nc4ccc([N+](=O)[O-])cc4n3O)cc2)cc1 | Non-toxic | 16.9 µM | 
CC(=O)c1ccc2nc(-c3ccc(NC(=O)/C=C/c4ccc(F)cc4)cc3)n(O)c2c1 | Non-toxic | 39.4 µM | 
